Assay type in all cases: functional
Common to all, as to set-up: scale not given: the % may be the effect or the level left
Holding throughout (settings): route intraperitoneal

Experiment [1] relates to Rattus norvegicus. As to the kind of experiment: Antihyperlipidemic effect in high fat diet-induced rat assessed as decrease in serum triglyceride level at 20 mg/kg, ip relative to control. In outline: (§1)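 Male JCL:Wistar rats (150 g) on commercial chow 1 week, then high-fat diet (10 g soybean oil per 100 g, casein, α-cornstarch) 6 days, pair-matched for blood triglyceride and body weight. Compound suspended in 5% EtOH/saline, ip once daily for 3 days; controls get vehicle. Sacrificed 4 h after last dose (2–3 PM); serum separated at 1000 g, 4°. Six rats per group; percent of control; Student's t-test.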

The subject of experiment [2] is Rattus norvegicus. As to the kind of experiment: Antihyperlipidemic effect in high fat diet-induced rat assessed as decrease in serum triglyceride level at 10 mg/kg, ip relative to control. In outline: as §1
Experiment [3] concerns Rattus norvegicus. As to the kind of experiment: Antihyperlipidemic effect in high fat diet-induced rat assessed as decrease in serum total cholesterol level at 10 mg/kg, ip relative to control. In outline: as §1
Experiment [4] has as its system Rattus norvegicus. In words: Antihyperlipidemic effect in high fat diet-induced rat assessed as decrease in serum total cholesterol level at 20 mg/kg, ip relative to control. A digest of the protocol: as §1

The structures appear in SMILES notation.

Consider `Oc1cc(O)c2c(c1)O[C@H](c1ccc(O)c(O)c1)[C@@H](O)C2` [CIANIDANOL], for which the Activity in experiment [1] is given as 73%; in experiment [2], 75%; in experiment [3], 95%; in experiment [4], 99%.
On to `COc1ccc([C@@H]2CC(=O)c3c(O[C@@H]4O[C@H](CO)[C@@H](O)[C@H](O)[C@H]4O)cc(O)cc3O2)cc1O`, for which the Activity in experiment [1] is given as 90%; in experiment [2] it was 100%; in experiment [3], 88%; in experiment [4] it was 101%.
Taken in the same sequence, the figures for `O=C1C[C@@H](c2ccc(O)cc2)Oc2cc(O[C@@H]3O[C@H](CO)[C@@H](O)[C@H](O)[C@H]3O)cc(O)c21` [PRUNIN] were 107%, 90%, 102% and 91%.

(Values after ChEMBL document CHEMBL1158940, “Antihyperlipidemic effect of flavonoids from Prunus davidiana” (1991).)
